Assay results taken from ChEMBL document CHEMBL4038309, “Design and Synthesis of Chlorinated and Fluorinated 7-Azaindenoisoquinolines as Potent Cytotoxic Anticancer Agents That Inhibit Topoisomerase I” (J Med Chem, 2017).
Calls of active or inactive are those of the source. No cut-off for these calls is given here.

How the values were obtained:
[1] = target: T1, DNA topoisomerase 1 (Homo sapiens) (UniProt P11387); experiment: Inhibition of recombinant Top1 (unknown origin) assessed as Top 1 mediated DNA cleavage using 3'-[32P]-labeled 117 bp DNA as substrate at 0.1 to 100 uM after 20 mins by PAGE analysis
T1 sequence (whole entry): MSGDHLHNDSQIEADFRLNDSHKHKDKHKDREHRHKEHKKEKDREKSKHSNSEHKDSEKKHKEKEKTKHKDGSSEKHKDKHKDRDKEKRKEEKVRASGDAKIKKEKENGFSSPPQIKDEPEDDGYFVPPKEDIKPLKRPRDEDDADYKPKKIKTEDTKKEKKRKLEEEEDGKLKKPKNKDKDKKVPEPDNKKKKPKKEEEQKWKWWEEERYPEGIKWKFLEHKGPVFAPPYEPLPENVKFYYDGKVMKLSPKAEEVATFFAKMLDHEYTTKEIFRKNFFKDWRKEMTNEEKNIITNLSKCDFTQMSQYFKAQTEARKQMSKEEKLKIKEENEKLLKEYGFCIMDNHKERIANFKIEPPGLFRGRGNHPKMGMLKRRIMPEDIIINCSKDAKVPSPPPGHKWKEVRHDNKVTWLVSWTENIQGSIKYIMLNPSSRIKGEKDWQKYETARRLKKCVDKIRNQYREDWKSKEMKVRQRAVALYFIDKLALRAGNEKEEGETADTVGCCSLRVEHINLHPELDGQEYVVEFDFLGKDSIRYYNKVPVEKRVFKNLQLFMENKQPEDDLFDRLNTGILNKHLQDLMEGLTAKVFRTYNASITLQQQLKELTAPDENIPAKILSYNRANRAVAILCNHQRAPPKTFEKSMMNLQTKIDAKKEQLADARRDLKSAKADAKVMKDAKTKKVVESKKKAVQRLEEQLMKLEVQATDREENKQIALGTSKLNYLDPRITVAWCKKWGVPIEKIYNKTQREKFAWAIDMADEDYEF
Outline: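 About 2 nM 3'-[32P]-labeled DNA with recombinant Top1 in 10 mM Tris-HCl pH 7.5, 50 mM KCl, 5 mM MgCl2, 0.1 mM EDTA, 15 μg/mL BSA, 25 °C, 20 min. Compound at 0.1, 1, 10 and 100 μM. Stopped with 0.5% SDS and formamide dye, then run on 20% denaturing PAGE with phosphorimaging.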

UACC-62 = experiment: Antiproliferative activity against human UACC62 cells assessed as growth inhibition; format: functional
Outline: (§1)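 NCI-60 screen: single-dose pre-screen at 10 μM, then five concentrations from 0.01 to 100 μM. Values beyond the tested range are recorded as 0.01 or 100 μM.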

SF-539 = experiment: Antiproliferative activity against human SF539 cells assessed as growth inhibition; format: functional; outline: as §1
HCT-116 = experiment: Antiproliferative activity against human HCT116 cells assessed as growth inhibition; format: functional; outline: as §1
HOP-62 = experiment: Antiproliferative activity against human HOP62 cells assessed as growth inhibition; format: functional; outline: as §1
MCF7 = experiment: Antiproliferative activity against human MCF7 cells assessed as growth inhibition; format: functional; outline: as §1
OVCAR-3 = experiment: Antiproliferative activity against human OVCAR3 cells assessed as growth inhibition; format: functional; outline: as §1
DU-145 = experiment: Antiproliferative activity against human DU145 cells assessed as growth inhibition; format: functional; outline: as §1
SN12C = experiment: Antiproliferative activity against human SN12C cells assessed as growth inhibition; format: functional; outline: as §1
[2] = Toxicity in zebrafish embryo assessed as survival at 0.01 uM preincubated for 1 hr measured after 120 hrs (reference value: 82.5 +/- 8.4%); parameters: species or system Danio rerio; settings: zebrafish embryos
[3] = Toxicity in zebrafish embryo assessed as survival at 0.01 uM preincubated for 1 hr measured after 24 hrs (reference value: 86.2 +/- 8.5%); parameters: species or system Danio rerio; settings: zebrafish embryos
[4] = Toxicity in zebrafish embryo assessed as survival at 1 uM preincubated for 1 hr measured after 96 hrs (reference value: 82.5 +/- 8.4%); parameters: species or system Danio rerio; settings: zebrafish embryos
[5] = Toxicity in zebrafish embryo assessed as survival at 0.1 uM preincubated for 1 hr measured after 24 hrs (reference value: 86.2 +/- 8.5%); parameters: species or system Danio rerio; settings: zebrafish embryos
[6] = Toxicity in zebrafish embryo assessed as survival at 0.1 uM preincubated for 1 hr measured after 96 hrs (reference value: 82.5 +/- 8.4%); parameters: species or system Danio rerio; settings: zebrafish embryos
[7] = Toxicity in zebrafish embryo assessed as survival at 1 uM preincubated for 1 hr measured after 48 hrs (reference value: 84.4 +/- 8.5%); parameters: species or system Danio rerio; settings: zebrafish embryos
[8] = Toxicity in zebrafish embryo assessed as survival at 0.1 uM preincubated for 1 hr measured after 72 hrs (reference value: 82.5 +/- 8.4%); parameters: species or system Danio rerio; settings: zebrafish embryos
[9] = Toxicity in zebrafish embryo assessed as survival at 10 uM preincubated for 1 hr measured after 24 to 120 hrs (reference value: 82.5 to 86.2%); parameters: species or system Danio rerio; settings: zebrafish embryos
[10] = Toxicity in zebrafish embryo assessed as survival at 0.01 uM preincubated for 1 hr measured after 48 hrs (reference value: 84.4 +/- 8.5%); parameters: species or system Danio rerio; settings: zebrafish embryos
[11] = Toxicity in zebrafish embryo assessed as survival at 0.01 uM preincubated for 1 hr measured after 72 hrs (reference value: 82.5 +/- 8.4%); parameters: species or system Danio rerio; settings: zebrafish embryos
[12] = Toxicity in zebrafish embryo assessed as survival at 1 uM preincubated for 1 hr measured after 72 hrs (reference value: 82.5 +/- 8.4%); parameters: species or system Danio rerio; settings: zebrafish embryos
[13] = Toxicity in zebrafish embryo assessed as survival at 0.1 uM preincubated for 1 hr measured after 48 hrs (reference value: 84.4 +/- 8.5%); parameters: species or system Danio rerio; settings: zebrafish embryos
[14] = Toxicity in zebrafish embryo assessed as survival at 1 uM preincubated for 1 hr measured after 24 hrs (reference value: 86.2 +/- 8.5%); parameters: species or system Danio rerio; settings: zebrafish embryos
[15] = Toxicity in zebrafish embryo assessed as survival at 0.1 uM preincubated for 1 hr measured after 120 hrs (reference value: 82.5 +/- 8.4%); parameters: species or system Danio rerio; settings: zebrafish embryos
[16] = Toxicity in zebrafish embryo assessed as survival at 1 uM preincubated for 1 hr measured after 120 hrs (reference value: 82.5 +/- 8.4%); parameters: species or system Danio rerio; settings: zebrafish embryos
[17] = Toxicity in zebrafish embryo assessed as survival at 0.01 uM preincubated for 1 hr measured after 96 hrs (reference value: 82.5 +/- 8.4%); parameters: species or system Danio rerio; settings: zebrafish embryos

SMILES	Top1-mediated DNA cleavage activity (active/not active) [1]	GI50 (UACC-62)	GI50 (SF-539)	GI50 (HCT-116)	GI50 (HOP-62)	GI50 (MCF7)	GI50 (OVCAR-3)	GI50 (DU-145)	GI50 (SN12C)	other results
COc1cnc2c(c1)C(=O)c1c-2n(CCCNC(C)C)c(=O)c2cc(Cl)ccc12	Active	303 nM	554 nM	138 nM	70 nM	37 nM	1390 nM	173 nM	417 nM	
COc1cnc2c(c1)C(=O)c1c-2n(CCCN2CCCC2)c(=O)c2cc(F)ccc12	Active	471 nM	360 nM	153 nM	212 nM	48 nM	307 nM	211 nM	241 nM	
CNCCCn1c2c(c3ccc(F)cc3c1=O)C(=O)c1cc(OC)cnc1-2	inactive	608 nM	368 nM	143 nM	142 nM	34 nM	263 nM	202 nM	211 nM	
O=C1c2ccccc2-c2c1c1ccc([N+](=O)[O-])cc1c(=O)n2CCCn1ccnc1	Active									
CNCCCn1c2c(c3ccc(Cl)cc3c1=O)C(=O)c1cc(OC)cnc1-2	Active	574 nM	730 nM	550 nM	220 nM	46 nM	1410 nM	331 nM	1180 nM	
COc1cnc2c(c1)C(=O)c1c-2n(CCCn2ccnc2)c(=O)c2cc([N+](=O)[O-])ccc12	Active									survival at 120 h, 0.01 µM [2]: 45%; survival at 24 h, 0.01 µM [3]: 62.5%; survival at 96 h, 1 µM [4]: 0%; survival at 24 h, 0.1 µM [5]: 5.6%; survival at 96 h, 0.1 µM [6]: 0%; survival at 48 h, 1 µM [7]: 0%; survival at 72 h, 0.1 µM [8]: 0%; survival at 10 µM [9]: 0%; survival at 48 h, 0.01 µM [10]: 55.6%; survival at 72 h, 0.01 µM [11]: 45%; survival at 72 h, 1 µM [12]: 0%; survival at 48 h, 0.1 µM [13]: 0%; survival at 24 h, 1 µM [14]: 0%; survival at 120 h, 0.1 µM [15]: 0%; survival at 120 h, 1 µM [16]: 0%; survival at 96 h, 0.01 µM [17]: 45%
COc1cnc2c(c1)C(=O)c1c-2n(CCCNC(C)C)c(=O)c2cc(F)ccc12	Active	271 nM	248 nM	93 nM	107 nM	31 nM	190 nM	210 nM	164 nM	
COc1cnc2c(c1)C(=O)c1c-2n(CCCN2CCNCC2)c(=O)c2cc(Cl)ccc12	inactive	1430 nM	1330 nM	298 nM	200 nM	89 nM	1430 nM	242 nM	489 nM	
COc1cnc2c(c1)C(=O)c1c-2n(CCCN2CCC(O)CC2)c(=O)c2cc(F)ccc12	inactive	240 nM	295 nM	89 nM	142 nM	31 nM	254 nM	174 nM	189 nM	
COc1cnc2c(c1)C(=O)c1c-2n(CCCNC2=NCCS2)c(=O)c2cc(Cl)ccc12	Active	95 nM	470 nM	350 nM	42 nM	36 nM	1300 nM	92 nM		
COc1cnc2c(c1)C(=O)c1c-2n(CCCn2ccnc2)c(=O)c2cc(F)ccc12	Active	16 nM	24 nM	< 10 nM	< 10 nM	< 10 nM	43 nM	< 10 nM	< 10 nM	survival at 120 h, 0.01 µM [2]: 87.5%; survival at 24 h, 0.01 µM [3]: 87.5%; survival at 96 h, 1 µM [4]: 0%; survival at 24 h, 0.1 µM [5]: 86.2%; survival at 96 h, 0.1 µM [6]: 45.6%; survival at 48 h, 1 µM [7]: 0%; survival at 72 h, 0.1 µM [8]: 45.6%; survival at 10 µM [9]: 0%; survival at 48 h, 0.01 µM [10]: 87.5%; survival at 72 h, 0.01 µM [11]: 87.5%; survival at 72 h, 1 µM [12]: 0%; survival at 48 h, 0.1 µM [13]: 62.5%; survival at 24 h, 1 µM [14]: 28.8%; survival at 120 h, 0.1 µM [15]: 45.6%; survival at 120 h, 1 µM [16]: 0%; survival at 96 h, 0.01 µM [17]: 87.5%
COc1cnc2c(c1)C(=O)c1c-2n(CCCN2CCCC2)c(=O)c2cc(Cl)ccc12	Active									
COc1cnc2c(c1)C(=O)c1c-2n(CCCN2CCNCC2)c(=O)c2cc(F)ccc12	inactive	1260 nM	532 nM	91 nM	66 nM	34 nM	335 nM	62 nM	80 nM	
O=C1c2ccccc2-c2c1c1ccc(Cl)cc1c(=O)n2CCCn1ccnc1	Active	74 nM				31 nM			110 nM	
COc1cnc2c(c1)C(=O)c1c-2n(CCCN2CCOCC2)c(=O)c2cc([N+](=O)[O-])ccc12	Active									
COc1cnc2c(c1)C(=O)c1c-2n(CCCNC2=NCCS2)c(=O)c2cc(F)ccc12	Active	344 nM	305 nM	82 nM	59 nM	33 nM	567 nM	144 nM	238 nM	
CCNCCCn1c2c(c3ccc(F)cc3c1=O)C(=O)c1cc(OC)cnc1-2	Active	341 nM	320 nM	136 nM	149 nM	42 nM	282 nM	215 nM	151 nM	
COc1cnc2c(c1)C(=O)c1c-2n(CCCN2CCOCC2)c(=O)c2cc(F)ccc12	Active	235 nM	228 nM	115 nM	187 nM	44 nM	250 nM	341 nM	320 nM	
COc1cnc2c(c1)C(=O)c1c-2n(CCCN2CCOCC2)c(=O)c2cc(Cl)ccc12	Active	180 nM	230 nM	160 nM	270 nM	90 nM	780 nM	410 nM		
